T cruzi growth-1: inhibitors of T. cruzi proliferation | hit rate 5.9% among 77,000 | T. cruzi beta-gal in NIH3T3, GalScreen luminescence, 90 h | inhibition, % at 8.34 µM;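 active = mean inhibition above about 93%, with at least 55% of replicates each passing it, limit read from the data, passing the limit was not always enough; inconclusive = only one of those two conditions holds; inactive = neither condition holds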
Pf Dd2 inh: P. falciparum Dd2 growth inhibition | SYBR Green, 72 h; stronger effect = lower value | activity change, % at 10 µM | hit rate 2.3% among 94,000 | AID 1159554; in the data active = activity change below about -80%; inconclusive = no clear call, values can overlap the other calls
GASC1 inh: inhibitors of human demethylase GASC-1 KDM4C. Q9H3R0. hit rate 0.15% among 96,000. AID 720574. GST-KDM4C 2-372, H3K9me3 peptide, LANCE TR-FRET. inhibition, % at 12.5 µM;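 active = mean replicate inhibition above about 25%, with at least 55% of replicates also reaching it, limit read from the data, passing the limit was not always enough; inconclusive = only one of those two conditions met; inactive = neither condition met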
Target sequence (Q9H3R0 2-372 limits assumed): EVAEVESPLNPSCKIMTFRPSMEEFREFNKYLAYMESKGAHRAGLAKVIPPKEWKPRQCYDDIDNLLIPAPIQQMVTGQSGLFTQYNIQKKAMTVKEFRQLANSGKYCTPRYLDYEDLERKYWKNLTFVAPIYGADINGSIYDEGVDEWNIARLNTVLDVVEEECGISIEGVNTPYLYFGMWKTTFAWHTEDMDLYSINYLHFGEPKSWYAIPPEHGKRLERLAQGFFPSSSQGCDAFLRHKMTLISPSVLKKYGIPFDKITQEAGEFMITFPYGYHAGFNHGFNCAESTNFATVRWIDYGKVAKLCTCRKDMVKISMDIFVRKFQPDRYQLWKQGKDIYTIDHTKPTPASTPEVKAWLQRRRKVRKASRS
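System – N-terminal GST-fused human GASC-1 (KDM4C) fragment, residues 2-372 · Input – enzyme final amount 10 nM · Technique – LANCE TR-FRET, Eu antibody, ULight-streptavidin, EDTA, ex 340 nm, em 618/671 nm · Medium – HEPES buffer, pH 7.5, plus ascorbate · Incubation – enzyme reaction 30 min, then detection 60 min, both room temperature · Reagent – H3K9me3 peptide with Fe(II)/2OG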
IDH1 R132H inh: inhibitors of human IDH1 R132H; IDH1 R132H reductase, diaphorase/resazurin fluorescence, 60 min; inhibition, % at 10 µM; hit rate 0.18% among 70,000; AID 624101; in the data active = inhibition above about 34%; inconclusive = no clear call, values can overlap the other calls; inactive = below about 11%
T cruzi growth-2: inhibitors of T. cruzi proliferation; shares compounds with T cruzi growth-1; T. cruzi beta-gal in NIH3T3, GalScreen luminescence, 90 h; inhibition, % at 8.35 µM; hit rate 72% among 5,600; AID 651739;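 active = mean replicate inhibition above about 95% and at least 55% of replicates individually reaching it, limit read from the data; inconclusive = only one of the two criteria is met; inactive = neither criterion is met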
T cruzi growth-3: Trypanosoma cruzi proliferation inhibition; shares compounds with T cruzi growth-1; T. cruzi beta-gal in NIH3T3, GalScreen luminescence, 90 h; inhibition, % at 2.09 µM; hit rate 21% among 5,600; AID 651740;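 active = mean inhibition above about 95%, with at least 55% of replicates also reaching it, limit read from the data; inconclusive = meets just one of the two conditions; inactive = meets neither condition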
NIH3T3 tox: NIH/3T3 (mouse) viability loss. shares compounds with T cruzi growth-1. NIH/3T3 viability, CellTiter-Glo ATP luminescence, 90 h. cytotoxicity (signal decrease), % at 8.35 µM. hit rate 14% among 5,600;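 active = mean signal decrease across replicates above about 35% based on untreated-well scatter, with enough replicates individually passing, limit read from the data; inconclusive = no rule stated though some were filed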
NIH3T3 tox 2: kills mouse NIH/3T3 fibroblasts | shares compounds with T cruzi growth-1 | inhibition, % at 24.9 µM | hit rate 56% among 5,600 | NIH/3T3 viability, CellTiter-Glo ATP luminescence, 90 h;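 active = mean loss of cell viability signal at or above a set limit, and enough replicates individually reaching it; inconclusive = meets only the mean limit or only the replicate share; inactive = meets neither condition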
A number is an active result; – = inactive; ? = inconclusive; · = no result shown; ! = repeats disagree. An excerpt weighted towards active compounds, which were near 5.9% of everything screened.

SMILES	T cruzi growth-1	Pf Dd2 inh	GASC1 inh	IDH1 R132H inh	T cruzi growth-2	T cruzi growth-3	NIH3T3 tox	NIH3T3 tox 2
COc1ccc(S(=O)(=O)Nc2ccc3c(c2)OC[C@@H](C)N(Cc2cc(F)ccc2F)C[C@@H](C)[C@H](OC)CN(C)C3=O)cc1	122	–	–	–	110	–	–	–
CS(=O)(=O)N1CCCCN2[C@H](CO)[C@@H](c3ccc(C#Cc4ccccn4)cc3)[C@H]2C1	?	–	–	·	–	–	–	–
Cc1ccc(S(=O)(=O)N(C)C[C@@H]2OCCCC[C@@H](C)Oc3ccc(NC(=O)c4ccccc4)cc3C(=O)N([C@H](C)CO)C[C@@H]2C)cc1	–	–	–	·	·	·	·	·
CO[C@@H](CN(C)S(=O)(=O)c1ccc(F)cc1)[C@@H](C)CN([C@@H](C)CO)S(=O)(=O)c1cccc(Cl)c1	109	–	–	–	–	–	–	53
C[C@@H]1CN([C@H](C)CO)S(=O)(=O)c2ccc(C#Cc3ccccc3)cc2O[C@H]1CN(C)C(=O)Nc1ccc2c(c1)OCO2	92	–	–	·	108	96!	–	32
O=S(=O)(NCc1ccccn1)c1ccc(Cl)c(Cl)c1Cl	·	·	·	–	·	·	·	·
COc1cc(OC)c(NC(=O)CCCN2C(=O)c3ccccc3C2=O)cc1Cl	·	·	·	–	·	·	·	·
C[C@H](CO)N1C[C@H](C)[C@H](CN(C)Cc2ccccc2)Oc2c(NC(=O)c3cnccn3)cccc2C1=O	–	–	–	·	·	·	·	·
COc1ccc(CN(C)C[C@@H]2Oc3c(NC(=O)c4ccncc4)cccc3C(=O)N([C@H](C)CO)C[C@H]2C)cc1	·	·	·	–	·	·	·	·
C=CCN(CC=C)C(=O)Cc1ccc(Br)cc1	·	·	·	–	·	·	·	·
COc1cc2c(c(OC)c1OC)CCc1cc(O)c(O)cc1-2	·	·	·	–	·	·	·	·
CC(C)CC#Cc1ccc2c(c1)O[C@@H](CN(C)C(=O)Cc1ccncc1)[C@H](C)CN([C@@H](C)CO)S2(=O)=O	100	-82	–	–	99	–	–	–
CC(C)NC(=O)N(C)C[C@H]1Oc2ncc(C#Cc3ccccc3F)cc2C(=O)N([C@H](C)CO)C[C@H]1C	–	–	–	–	·	·	·	·
Cc1ccccc1-c1ccc2c(c1)O[C@H](CN(C)Cc1ccncc1)[C@H](C)CN([C@H](C)CO)S2(=O)=O	–	–	–	–	·	·	·	·
COc1ccc(-c2ccc3c(c2)[C@@H]2[C@@H](CCN2C(=O)c2cnccn2)[C@H](CO)N3)cc1	?	–	–	·	111.6	–	–	–
CCCNC(=O)[C@@H]1[C@@H](CO)[C@@H]2Cn3c(ccc(-c4ccccc4)c3=O)[C@@H]2N1C(=O)C1CCC1	102	–	–	·	–	–	–	–
COC(=O)CCCCCCC(=O)N/N=C/c1cc(OC)ccc1O	·	·	·	–	·	·	·	·
COc1ccc(S(=O)(=O)Nc2ccc3c(c2)C(=O)N([C@@H](C)CO)C[C@H](C)[C@H](CN(C)C(=O)NC(C)C)O3)cc1	109.0	–	–	–	–	–	–	–
C[C@H]1CN([C@@H](C)CO)C(=O)c2ccccc2-c2ccccc2CO[C@@H]1CN(C)C(=O)Nc1ccnc(N2CCOCC2)c1	108	–	–	–	101	?	–	–
O=C(CSc1ncn(-c2ccccc2)n1)Nc1ccc(Cl)cc1Cl	·	·	·	–	·	·	·	·
C[C@@H]1CN([C@@H](C)CO)C(=O)c2cc(C#CC3CCCCC3)cnc2O[C@@H]1CN(C)C(=O)NC1CCCC1	100	–	–	–	107	–	–	100
Cc1ccc(CC(c2nc3ccccc3[nH]2)C(C)c2nc3ccccc3[nH]2)cc1 (stereo unspecified)	·	·	·	–	·	·	·	·
O=C(C[C@@H]1CC[C@@H]2[C@H](COC[C@@H](O)CN2Cc2ccc(Oc3ccccc3)cc2)O1)N1CCN(c2ccccc2)CC1	96	–	–	·	98	–	–	32
Cc1nnc(SCC(=O)Nc2ccc(Br)cc2Cl)s1	·	·	·	–	·	·	·	·
COc1ccc(C#Cc2ccc([C@@H]3[C@H](CO)N4CCCCN(C(=O)c5ccncc5)C[C@@H]34)cc2)cc1	105.0	–	–	·	–	–	–	104.1
SMILES	T cruzi growth-1	Pf Dd2 inh	GASC1 inh	IDH1 R132H inh	T cruzi growth-2	T cruzi growth-3	NIH3T3 tox	NIH3T3 tox 2
CO[C@H](CN(C)S(=O)(=O)c1cccc(Cl)c1)[C@H](C)CN([C@@H](C)CO)S(=O)(=O)c1ccc(Cl)cc1	–	–	–	–	·	·	·	·
COc1ccc(NC(=O)N(C)C[C@@H]2Oc3cc(-c4ccc(C)cc4)ccc3S(=O)(=O)N([C@@H](C)CO)C[C@H]2C)cc1	97.2	-92.7	–	–	103.5	–	–	–
C[C@@H]1CCCCO[C@@H](CN(C)C(=O)Nc2ccc(F)cc2)[C@@H](C)CN([C@H](C)CO)C(=O)c2cc(NC(=O)C3CCCCC3)ccc2O1	–	–	–	–	·	·	·	·
CSc1nc2sc3c(c2c2nnc(SCC(=O)Nc4ccccc4)n12)CCC3	·	·	·	–	·	·	·	·
Cc1ccc(S(=O)(=O)Nc2ccc3c(c2)C(=O)N([C@H](C)CO)C[C@@H](C)[C@H](CN(C)S(=O)(=O)c2ccccc2)OCCCC[C@H](C)O3)cc1	105	–	–	·	108	–	–	–
Cc1cc(C)cc(N(CC(=O)Nc2ccc(Br)c(Cl)c2)S(C)(=O)=O)c1	·	·	·	–	·	·	·	·
CCCN(C)C[C@@H]1Oc2cc(C#CC3CCCC3)ccc2S(=O)(=O)N([C@@H](C)CO)C[C@H]1C	103	–	–	–	108	–	39	104
CN(C)C(=O)c1cccc(-c2ccc([C@H]3[C@@H](CO)N4CCCCN(Cc5cccnc5)C[C@H]34)cc2)c1	?	–	–	·	107	–	–	–
CS(=O)(=O)N(CC(=O)Nc1ccc(Br)c(Cl)c1)c1cccc([N+](=O)[O-])c1	·	·	·	–	·	·	·	·
C[C@@H]1CN([C@H](C)CO)C(=O)c2cc(NC(=O)Nc3ccc(F)cc3)ccc2O[C@@H](C)CCCCO[C@@H]1CN(C)Cc1ccc(C(F)(F)F)cc1	100	-82	–	–	–	114	–	–
O=C(C[C@H]1CC[C@H]2[C@@H](COC[C@@H](O)CN2Cc2ccc(Oc3ccccc3)cc2)O1)Nc1nccs1	152	–	–	·	102	–	–	–
C[C@H]1CCCCO[C@H](CN(C)C(=O)Nc2cccc3ccccc23)[C@@H](C)CN([C@@H](C)CO)C(=O)c2cc(NS(=O)(=O)c3cccs3)ccc2O1	102	–	–	·	–	–	–	–
COc1ccc(C#Cc2ccc3c(c2)O[C@@H](CN(C)C(=O)NC2CCCCC2)[C@H](C)CN([C@@H](C)CO)S3(=O)=O)cc1	?	–	–	–	100	99	–	–
COc1cccc(-c2ccc3c(c2)O[C@@H](CN(C)C(=O)C2CC2)[C@@H](C)CN([C@H](C)CO)S3(=O)=O)c1	105	–	–	·	–	–	–	63

Screening results as filed in PubChem BioAssay.
